Results as given in ChEMBL document CHEMBL4028907, “Semisynthesis and Biological Evaluation of Xanthone Amphiphilics as Selective, Highly Potent Antifungal Agents to Combat Fungal Resistance” (J Med Chem, 2017).
Values after ≈ are worked out from the molar mass of the structure shown. Active and inactive are the calls of the source. No cut-off for these calls is given here.

Experiments:
Candida albicans [1] = assay: Antifungal activity against Candida albicans ATCC90028 after 24 hrs by two fold serial dilution method; assay type: functional; settings: ATCC90028, 24 h
Outline: (§1)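 Candida grown on Sabouraud dextrose agar at 35 °C for 24 h, adjusted to ~5×10^3 CFU/mL. Two-fold dilutions from 100 to 0.78 μg/mL in Sabouraud dextrose broth, incubated at 35 °C for 24 h. MIC is the lowest concentration inhibiting growth by eye and by OD600. CLSI-based with minor modifications.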

Candida albicans [2] = assay: Antifungal activity against Candida albicans ATCC11651 after 24 hrs by two fold serial dilution method; assay type: functional; settings: ATCC11651, 24 h; outline: as §1
Candida albicans [3] = assay: Antifungal activity against Candida albicans DF1976R after 24 hrs by two fold serial dilution method; assay type: functional; outline: as §1
Fusarium solani [4] = assay: Antifungal activity against Fusarium solani 52628 after 48 hrs by two fold serial dilution method; assay type: functional; settings: Fusarium solani, 52628, 48 h
Outline: (§2)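 Moulds grown on potato dextrose agar, 30 °C, 4 days; inoculum adjusted to about 5×10^3 CFU/mL. Two-fold serial dilutions in RPMI-1640 broth, 100 to 0.78 μg/mL final, mixed with equal volume of cell suspension; incubated 30 °C, 48 h. MIC = lowest concentration inhibiting growth, judged visually and by OD530.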

Fusarium solani [5] = assay: Antifungal activity against Fusarium solani 46492 after 48 hrs by two fold serial dilution method; assay type: functional; settings: Fusarium solani, 46492, 48 h; outline: as §2
Aspergillus brasiliensis = assay: Antifungal activity against Aspergillus brasiliensis TCC16404 after 48 hrs by two fold serial dilution method; assay type: functional; settings: TCC16404, 48 h; outline: as §2
Fusarium solani [6] = assay: Antifungal activity against Fusarium solani MYA3636 after 48 hrs by two fold serial dilution method; assay type: functional; settings: MYA3636, 48 h; outline: as §2
Candida albicans [7] = assay: Antifungal activity against drug resistant Candida albicans DF2672R after 24 hrs by two fold serial dilution method; assay type: functional; outline: as §1
Fusarium oxysporum [8] = assay: Antifungal activity against Fusarium oxysporum MYA3461 after 48 hrs by two fold serial dilution method; assay type: functional; settings: MYA3461, 48 h; outline: as §2
Candida albicans [9] = assay: Fungicidal activity against drug resistant Candida albicans DF2672R at 8 times MIC after 24 hrs by time kill assay relative to control; assay type: functional
Outline: (§3)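 Cells at 10^5–10^6 CFU/mL exposed to 1×, 2×, 4× or 8× MIC at 35 °C. Samples taken at 0.5, 1, 2, 4, 8 and 24 h, serially diluted in PBS and plated on SDA. CFU counted after 24 h at 35 °C; biological replicates.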

Aspergillus fumigatus [10] = assay: Antifungal activity against Aspergillus fumigatus TCC 90906 after 48 hrs by two fold serial dilution method; assay type: functional; settings: TCC 90906, 48 h; outline: as §2
Fusarium oxysporum [11] = assay: Antifungal activity against Fusarium oxysporum 64530 after 48 hrs by two fold serial dilution method; assay type: functional; settings: Fusarium oxysporum, 64530, 48 h; outline: as §2
Aspergillus fumigatus [12] = assay: Antifungal activity against Aspergillus fumigatus TCC MYA3626 after 48 hrs by two fold serial dilution method; assay type: functional; settings: TCC MYA3626, 48 h; outline: as §2
Fusarium solani [13] = assay: Antifungal activity against Fusarium solani 62877 after 48 hrs by two fold serial dilution method; assay type: functional; settings: Fusarium solani, 62877, 48 h; outline: as §2
Candida albicans [14] = assay: Antifungal activity against Candida albicans ATCC24433 after 24 hrs by two fold serial dilution method; assay type: functional; settings: ATCC24433, 24 h; outline: as §1
Aspergillus flavus [15] = assay: Antifungal activity against Aspergillus flavus TCC MYA3631 after 48 hrs by two fold serial dilution method; assay type: functional; settings: TCC MYA3631, 48 h; outline: as §2
[16] = Selectivity index, ratio of HC50 for New Zealand white rabbit RBC to MIC for Candida albicans ATCC 10231
Candida albicans [17] = assay: Antifungal activity against Candida albicans ATCC 10231 after 24 hrs by two fold serial dilution method; assay type: functional; settings: ATCC 10231, 24 h; outline: as §1
Aspergillus flavus [18] = assay: Antifungal activity against Aspergillus flavus TCC 204304 after 48 hrs by two fold serial dilution method; assay type: functional; settings: TCC 204304, 48 h; outline: as §2
Candida albicans [19] = assay: Antifungal activity against drug resistant Candida albicans DF2672R infected C57BL6 mouse cornea at 5% administered topically for every 20 mins during the first hour and every 1 hr during the next 6 hrs by serial dilution method; assay type: functional
Outline: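 C57BL6 mice aged 7–8 weeks (19–23 g), immunosuppressed with cyclophosphamide 100 mg/kg ip at 4 days and 1 day before infection and on day 1 after. Left cornea scratched under xylazine/ketamine, then 20 μL of ~5×10^7 CFU/mL yeast in PBS applied. Treatment started 1 day later; PBS served as control; four mice per group. Corneal fungal load counted by serial dilution plating on SDA.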

Candida albicans [20] = assay: Fungicidal activity against drug resistant Candida albicans DF2672R after 0.5 to 24 hrs by time kill assay; assay type: functional; outline: as §3
Staphylococcus aureus [21] = assay: Antibacterial activity against methicillin resistant Staphylococcus aureus DM21455 by two fold serial dilution method; assay type: functional
Outline: (§4)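 Broth microdilution per CLSI guidelines with minor modifications, run in Mueller−Hinton broth; MIC is the lowest concentration giving no visible growth.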

Candida albicans [22] = assay: Fungicidal activity against drug resistant Candida albicans DF2672R at 8 times MIC after 4 hrs by time kill assay relative to control; assay type: functional; outline: as §3
Candida albicans [23] = assay: Induction of membrane permiablization in drug resistant Candida albicans DF2672R at 4 times MIC after 1 to 2 hrs by SYTOX green dye based spectrofluorometric assay; assay type: functional
Outline: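 Overnight cultures washed and resuspended in PBS at OD600 0.2, then loaded with 0.3 μM SYTOX Green in the dark. After the signal stabilised, compound in PBS/DMF was added (final DMF 0.5%; 0.5% DMF as control). Fluorescence (ex 504/em 523 nm) followed continuously for 1–2 h; biological replicates.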

Staphylococcus aureus [24] = assay: Antibacterial activity against methicillin resistant Staphylococcus aureus DM9808R by two fold serial dilution method; assay type: functional; outline: as §4
Candida albicans [25] = assay: Synergistic antifungal activity against drug resistant Candida albicans DF2672R after 24 hrs in presence of terbinafine by checkerboard assay; assay type: functional
Outline: (§5)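 Checkerboard combination of each compound with a second antifungal, following a previously reported procedure. FIC = MIC of A in combination/MIC of A alone + MIC of B in combination/MIC of B alone.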

Klebsiella pneumoniae = assay: Antibacterial activity against Klebsiella pneumoniae DM4299 by two fold serial dilution method; assay type: functional
Outline: (§6)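 Broth microdilution (CLSI, minor modifications) in Sabouraud dextrose, Mueller−Hinton or RPMI 1640 broth; two-fold serial dilutions of compound from stock to final 100 to 0.78 μg/mL. MIC taken as lowest concentration giving no visible growth.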

Lipid bilayer [26] = assay: Induction of membrane permiablization in calcein loaded DOPC/DOPE/PI large unilamellar vesicles assessed as calcein leakage at 1:8 compound to lipid ratio after 1 to 2 hrs by […] fluorescence assay relative to control
Outline: (§7)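 LUVs (DOPC/DOPE/PI 2:1:1 with 15 wt % ergosterol, about 100 nm) made by film hydration and extrusion, loaded with 80 mM calcein in HEPES buffer pH 7.4. Free dye removed by G-50 column. Compound added in 0.5% DMF at 50 μM final phospholipid. Emission read at 520 nm (excitation 490 nm); leakage normalized to 1% Triton X-100.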

Candida albicans [27] = assay: Synergistic antifungal activity against drug resistant Candida albicans DF2672R after 24 hrs in presence of posaconazole by checkerboard assay; assay type: functional; outline: as §5
Lipid bilayer [28] = assay: Induction of membrane permiablization in calcein loaded DOPC/DOPE/PI large unilamellar vesicles assessed as calcein leakage at 1:4 compound to lipid ratio after 1 to 2 hrs by fluorescence assay relative to control; outline: as §7
[29] = Cytotoxicity against human corneal fibroblasts assessed as cell viability up to 100 uM after 4 hrs by LDH assay relative to control; assay type: cell-based, Corneal fibroblast; settings: read-out: Activity
Outline: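 LDH release assay on human corneal fibroblasts seeded at 10000 cells per well, exposed to a range of compound concentrations up to 100 μM. 1% Triton X-100 served as positive control and 0.5% DMSO as negative control; biological replicates.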

Bacillus cereus = assay: Antibacterial activity against Bacillus cereus ATCC11778 by two fold serial dilution method; assay type: functional; outline: as §6
Candida albicans [30] = assay: Synergistic antifungal activity against drug resistant Candida albicans DF2672R after 24 hrs in presence of amphotericin B by checkerboard assay; assay type: functional; outline: as §5
Candida albicans [31] = assay: Synergistic antifungal activity against drug resistant Candida albicans DF2672R after 24 hrs in presence of miconazole by checkerboard assay; assay type: functional; outline: as §5
Candida albicans [32] = assay: Synergistic antifungal activity against drug resistant Candida albicans DF2672R after 24 hrs in presence of itraconazole by checkerboard assay; assay type: functional; outline: as §5
Pseudomonas aeruginosa = assay: Antibacterial activity against Pseudomonas aeruginosa DM23155 by two fold serial dilution method; assay type: functional; outline: as §6
Candida albicans [33] = assay: Ratio of MIC against drug resistant Candida albicans DF2672R measured after 30 passages to MIC against drug resistant Candida albicans DF2672R measured before 30 passages by two fold serial dilution method; assay type: functional
Outline: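 Serial passage: cells from duplicate tubes at 0.5× MIC adjusted to ~5×10^3 CFU/mL and used as the inoculum for the next broth microdilution MIC, 24 h at 35 °C. Repeated for 27–30 passages, with biological replicates.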

Candida albicans [34] = assay: Synergistic antifungal activity against drug resistant Candida albicans DF2672R after 24 hrs in presence of natamycin by checkerboard assay; assay type: functional; outline: as §5
Staphylococcus aureus [35] = assay: Antibacterial activity against Staphylococcus aureus DM4001R by two fold serial dilution method; assay type: functional; outline: as §6

| SMILES | MIC (Candida albicans [1]) [µg/mL] | MIC (Candida albicans [2]) [µg/mL] | MIC (Candida albicans [3]) [µg/mL] | MIC (Fusarium solani [4]) [µg/mL] | MIC (Fusarium solani [5]) [µg/mL] | MIC (Aspergillus brasiliensis) [µg/mL] | MIC (Fusarium solani [6]) [µg/mL] | MIC (Candida albicans [7]) [µg/mL] | MIC (Fusarium oxysporum [8]) [µg/mL] | MIC (Aspergillus fumigatus [10]) [µg/mL] | MIC (Fusarium oxysporum [11]) [µg/mL] | MIC (Aspergillus fumigatus [12]) [µg/mL] | MIC (Fusarium solani [13]) [µg/mL] | MIC (Candida albicans [14]) [µg/mL] | MIC (Aspergillus flavus [15]) [µg/mL] | Selectivity Index [16] | MIC (Candida albicans [17]) [µg/mL] | MIC (Aspergillus flavus [18]) [µg/mL] | further results |
| --- | --- | --- | --- | --- | --- | --- | --- | --- | --- | --- | --- | --- | --- | --- | --- | --- | --- | --- | --- |
| C[C@@H]1C/C=C/C=C/C=C/C=C/[C@H](O[C@@H]2O[C@H](C)[C@@H](O)[C@H](N)[C@@H]2O)C[C@@H]2O[C@](O)(C[C@@H](O)C[C@H]3O[C@@H]3/C=C/C(=O)O1)C[C@H](O)[C@H]2C(=O)O [NATAMYCIN] | 6.25 (≈ 9.39 µM) | 6.25 (≈ 9.39 µM) | 6.25 (≈ 9.39 µM) | 6.25 (≈ 9.39 µM) | 6.25 (≈ 9.39 µM) | 6.25 (≈ 9.39 µM) | 6.25 (≈ 9.39 µM) | 6.25 (≈ 9.39 µM) | 3.13 (≈ 4.7 µM) | 6.25 (≈ 9.39 µM) | 6.25 (≈ 9.39 µM) | 6.25 (≈ 9.39 µM) | 25 (≈ 37.6 µM) | 6.25 (≈ 9.39 µM) | > 50 | 18.1 | 6.25 (≈ 9.39 µM) | > 50 | Activity (Candida albicans [9]): 99.9%; Activity (Candida albicans [19]): Active |
| CCCCN(CCCC)CC(O)COc1cc2oc3cc(OCC(O)CN(CCCC)CCCC)c(OC)c(CC=C(C)C)c3c(=O)c2c(O)c1CC=C(C)C (configuration not stated) | 3.13 (≈ 4.01 µM) | 3.13 (≈ 4.01 µM) | 3.13 (≈ 4.01 µM) | 6.25 (≈ 8 µM) | 6.25 (≈ 8 µM) | 3.13 (≈ 4.01 µM) | 3.13 (≈ 4.01 µM) | 3.13 (≈ 4.01 µM) | 3.13 (≈ 4.01 µM) | 12.5 (≈ 16 µM) | 6.25 (≈ 8 µM) | 6.25 (≈ 8 µM) | 6.25 (≈ 8 µM) | 3.13 (≈ 4.01 µM) | 12.5 (≈ 16 µM) | > 128 | 3.13 (≈ 4.01 µM) | 12.5 (≈ 16 µM) | Activity (Candida albicans [20]): Dose-dependent effect; MIC (Staphylococcus aureus [21]): > 50 µg/mL; Activity (Candida albicans [22]): 99.9%; Activity (Candida albicans [23]): Active; MIC (Staphylococcus aureus [24]): > 50 µg/mL; fractional inhibitory concentration index (FICI) (Candida albicans [25]): 0.29; MIC (Klebsiella pneumoniae): > 50 µg/mL; Activity (Lipid bilayer [26]): 25.8%; fractional inhibitory concentration index (FICI) (Candida albicans [27]): 0.91; Activity (Lipid bilayer [28]): 55.4%; viability at 4 h [29]: > 99%; MIC (Bacillus cereus): > 50 µg/mL; fractional inhibitory concentration index (FICI) (Candida albicans [30]): 0.64; fractional inhibitory concentration index (FICI) (Candida albicans [31]): 0.81; fractional inhibitory concentration index (FICI) (Candida albicans [32]): 0.63; MIC (Pseudomonas aeruginosa): > 50 µg/mL; Ratio (Candida albicans [33]): 2; fractional inhibitory concentration index (FICI) (Candida albicans [34]): 0.91; MIC (Staphylococcus aureus [35]): > 50 µg/mL |
